Source: ChEMBL document CHEMBL3784993, “Synthesis and anticancer activity of some 5-fluoro-2'-deoxyuridine phosphoramidates” (Bioorg Med Chem, 2016)

Experiments:
KB = assay: Cytotoxicity against human KB cells after 72 hrs by SRB assay; type: functional, cell-based
Method in brief: (§1)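 SRB protein-stain assay. Cells were seeded at about 10,000 per well and grown 24 h to a partial monolayer. They were then exposed for 72 h at 37 °C (5% CO2, 90% RH) to six concentrations: 0.1, 0.2, 1, 2, 10 and 20 µM. Final DMSO was ≤0.1%. Cells were TCA-fixed and stained with 0.4% SRB, and OD was read at 490 nm. Survival was expressed versus untreated cells. Cytarabine served as internal standard, with three experiments.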

HepG2 [1] = assay: Cytotoxicity against human HepG2 cells after 72 hrs by SRB assay; type: functional, cell-based; conditions: HepG2, 72 h
MCF7 [2] = assay: Cytotoxicity against human MCF7cells after 72 hrs by SRB assay; type: functional, cell-based; conditions: MCF7, 72 h
[3] = Cytotoxicity against HDF cells after 72 hrs by SRB assay; type: cell-based; conditions: Homo sapiens
HeLa [4] = assay: Cytotoxicity against human HeLa cells after 72 hrs by SRB assay; type: functional, cell-based; method in brief: as §1
HeLa [5] = assay: Selectivity index, ratio of IC50 for HDF cells to IC50 for human HeLa cells; type: functional
Method in brief: (§2)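 SI is calculated as the IC50 in normal human dermal fibroblasts (HDF) divided by the IC50 in the respective cancer line. Both values come from 72 h SRB assays. SD is from three independent experiments.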

MCF7 [6] = assay: Selectivity index, ratio of IC50 for HDF cells to IC50 for human MCF7 cells; type: functional; method in brief: as §2
[7] = Selectivity index, ratio of IC50 for HDF cells to IC50 for human KB cells; type: functional; method in brief: as §2
HepG2 [8] = assay: Selectivity index, ratio of IC50 for HDF cells to IC50 for human HepG2 cells; type: functional; method in brief: as §2
143B [9] = assay: Cytotoxicity against human thymidine kinase deficient 143B cells after 72 hrs by SRB assay; type: functional, cell-based; method in brief: as §1
143B [10] = assay: Cytotoxicity against human 143B cells after 72 hrs by SRB assay; type: functional, cell-based; method in brief: as §1
143B [11] = assay: Selectivity index, ratio of IC50 for HDF cells to IC50 for human 143B cells; type: functional; method in brief: as §2
MCF7 [12] = assay: Potency index, ratio of IC50 for 5-fluoro-2'-deoxyuridine to IC50 for test compound for cytotoxicity against human MCF7cells after 72 hrs by SRB assay; type: functional
HeLa [13] = assay: Cytotoxicity against human HeLa cells after 72 hrs in presence of human recombinant cytochrome P450 isoform mixture by SRB assay; type: functional, cell-based

Structure (SMILES)	IC50 (KB) [µM]	IC50 (HepG2 [1]) [µM]	IC50 (MCF7 [2]) [µM]	IC50 [3] [µM]	IC50 (HeLa [4]) [µM]	Ratio IC50 (HeLa [5])	Ratio IC50 (MCF7 [6])	Ratio IC50 [7]	Ratio IC50 (HepG2 [8])	IC50 (143B [9]) [µM]	IC50 (143B [10]) [µM]	Ratio IC50 (143B [11])	Ratio IC50 (MCF7 [12])	IC50 (HeLa [13]) [µM]
COC(=O)[C@H](C)NP(=O)(OC[C@H]1O[C@@H](n2cc(F)c(=O)[nH]c2=O)C[C@@H]1O)Oc1ccccc1 (stereo partly drawn)	18	25.9	29.1	43.1	23.5									
O=c1[nH]c(=O)n([C@H]2C[C@H](O)[C@@H](COP(=O)(NCC(F)(F)F)Oc3ccc(Cl)cc3)O2)cc1F (stereo partly drawn)	1.93	3.48	1.82	4.19	3.09	1.36	2.3	2.17	1.2	2.51	1.8	2.33		
CCNP(=O)(OC[C@H]1O[C@@H](n2cc(F)c(=O)[nH]c2=O)C[C@@H]1OC(=O)OC(C)(C)C)Oc1ccc(Cl)cc1 (stereo partly drawn)	3.37	4.26	1.42	6.02	2.66	2.26	4.24	1.79	1.41	9.11	4.4	1.37	9	
CCCCNP(=O)(OC[C@H]1O[C@@H](n2cc(F)c(=O)[nH]c2=O)C[C@@H]1O)Oc1ccc(Cl)cc1 (stereo partly drawn)	> 100	> 100	> 100	> 100	> 100									> 100
COC(=O)[C@H](C)NP(=O)(OC[C@H]1O[C@@H](n2cc(F)c(=O)[nH]c2=O)C[C@@H]1O)Oc1ccc(Cl)cc1 (stereo partly drawn)	4.22	6.65	4.54	18.4	4.11	4.49	4.06	4.37	2.77	8.67	4.03	4.58		
CC(C)(C)OC(=O)O[C@H]1C[C@H](n2cc(F)c(=O)[nH]c2=O)O[C@@H]1COP(=O)(NCC(F)(F)F)Oc1ccc(Cl)cc1 (stereo partly drawn)	14.6	18.8	4.05	37.1	14.6					2.01	0.28			
C=CCNP(=O)(OC[C@H]1O[C@@H](n2cc(F)c(=O)[nH]c2=O)C[C@@H]1OC(=O)OC(C)(C)C)Oc1ccc(Cl)cc1 (stereo partly drawn)	16.5	17	12.8	27.2	19.1									
CCCCNP(=O)(OC[C@H]1O[C@@H](n2cc(F)c(=O)[nH]c2=O)C[C@@H]1OC(=O)OC(C)(C)C)Oc1ccc(Cl)cc1 (stereo partly drawn)	66.4	64.2	80.1	87	76									71.4
CCCNP(=O)(OC[C@H]1O[C@@H](n2cc(F)c(=O)[nH]c2=O)C[C@@H]1OC(=O)OC(C)(C)C)Oc1ccc(Cl)cc1 (stereo partly drawn)	27.2	26	20.8	61.1	49.3									45.2
CC(C)(C)OC(=O)O[C@H]1C[C@H](n2cc(F)c(=O)[nH]c2=O)O[C@@H]1COP(=O)(NCCCN=[N+]=[N-])Oc1ccc(Cl)cc1 (stereo partly drawn)	54.9	46.9	58.5	57.2	52.5									24.1
[N-]=[N+]=NCCCNP(=O)(OC[C@H]1O[C@@H](n2cc(F)c(=O)[nH]c2=O)C[C@@H]1O)Oc1ccc(Cl)cc1 (stereo partly drawn)	22.6	22.6	27	41	22.2									13.5
C=CCNP(=O)(OC[C@H]1O[C@@H](n2cc(F)c(=O)[nH]c2=O)C[C@@H]1O)Oc1ccc(Cl)cc1 (stereo partly drawn)	38.7	96.7	94.5	92.1	89.3									
CC(C)(C)OC(=O)O[C@H]1C[C@H](n2cc(F)c(=O)[nH]c2=O)O[C@@H]1COP(=O)(NCCCCN=[N+]=[N-])Oc1ccc(Cl)cc1 (stereo partly drawn)	35.6	58.9	35.4	48.3	36									17.7
COC(=O)[C@H](C)NP(=O)(OC[C@H]1O[C@@H](n2cc(F)c(=O)[nH]c2=O)C[C@@H]1OC(=O)OC(C)(C)C)Oc1ccc(Cl)cc1 (stereo partly drawn)	1.54	3.47	2.56	6.21	1.65	3.76	2.39	4.03	1.66	3.07	1.51	4.11		
[N-]=[N+]=NCCCCNP(=O)(OC[C@H]1O[C@@H](n2cc(F)c(=O)[nH]c2=O)C[C@@H]1O)Oc1ccc(Cl)cc1 (stereo partly drawn)	71.3	> 100	67.6	> 100	72.1									20.6
C#CCNP(=O)(OC[C@H]1O[C@@H](n2cc(F)c(=O)[nH]c2=O)C[C@@H]1OC(=O)OC(C)(C)C)Oc1ccc(Cl)cc1 (stereo partly drawn)	4.37	3.66	4.71	7.21	4.36	1.65	1.53	1.65	1.97	3.62	3.02	2.39		
CC(C)(C)OC(=O)O[C@H]1C[C@H](n2cc(F)c(=O)[nH]c2=O)O[C@@H]1CO	75.9	80.4	64.2	> 100	63.5					47	18			
COC(=O)[C@H](C)NP(=O)(OC[C@H]1O[C@@H](n2cc(F)c(=O)[nH]c2=O)C[C@@H]1OC(=O)OC(C)(C)C)Oc1ccccc1 (stereo partly drawn)	8.34	9.28	6.29	17.5	8.34									
CCCNP(=O)(OC[C@H]1O[C@@H](n2cc(F)c(=O)[nH]c2=O)C[C@@H]1O)Oc1ccc(Cl)cc1 (stereo partly drawn)	50.4	41.9	27.2	61	50.2									45.9
CNP(=O)(OC[C@H]1O[C@@H](n2cc(F)c(=O)[nH]c2=O)C[C@@H]1OC(=O)OC(C)(C)C)Oc1ccc(Cl)cc1 (stereo partly drawn)	7.28	6.55	8.18	12.4	7.27					13.1	6.72			
CNP(=O)(OC[C@H]1O[C@@H](n2cc(F)c(=O)[nH]c2=O)C[C@@H]1O)Oc1ccc(Cl)cc1 (stereo partly drawn)	4.45	9.34	4.44	11.8	5.78	2.05	2.66	2.66	1.27	12.7	2.12	5.58		
CCNP(=O)(OC[C@H]1O[C@@H](n2cc(F)c(=O)[nH]c2=O)C[C@@H]1O)Oc1ccc(Cl)cc1 (stereo partly drawn)	8.21	5.39	19.4	16.3	8.19					16	2.41			
C#CCNP(=O)(OC[C@H]1O[C@@H](n2cc(F)c(=O)[nH]c2=O)C[C@@H]1O)Oc1ccc(Cl)cc1 (stereo partly drawn)	25.3	24.5	12	31	10.6					3.9	3.61			
Nc1ccn([C@@H]2O[C@H](CO)[C@@H](O)[C@@H]2O)c(=O)n1 [CYTARABINE]		2.86		4.99		1.41	1.31	1.23	1.75	16.9	2.06	2.42		
O=c1[nH]c(=O)n([C@H]2C[C@H](O)[C@@H](CO)O2)cc1F [FLOXURIDINE]		8.91		13.1		2.01	1.07	1.5	1.47	14.1	6.02	2.17		
O=c1[nH]cc(F)c(=O)[nH]1 [FLUOROURACIL]		6.6		7.02		1.13	1.08	1.45	1.06	16.3	13	0.54		
Oc1ccc(Cl)cc1 [PARACHLOROPHENOL]	1450	1700	1880	1850	1680									
